Compound activity (PubChem BioAssay)
Shown are actives, neighbours in structure and some others; about 3.5% of the full set was active somewhere.
RGS4 act: potentiators or activators of RGS4 | HEK293 M3R/inducible RGS4, carbachol calcium flux Fluo4; hits give low values | B-score at 10 µM | 310,000 compounds, 0.92% hits | AID 463111;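 active means B-score of the integrated calcium signal more than 4 SD below the library mean, with starting fluorescence not abnormally high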;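 further: negative B-score means reduced calcium response which marks RGS4 activation or potentiation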
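Test system: HEK293 cells with stable M3R and inducible RGS4; also added: carbachol at ECmax as muscarinic agonist stimulus; schedule: dye loading 30 min 37 °C, buffer rest 30 min RT; technique: kinetic calcium fluorescence imaging with Fluo4-AM dye, 2 µM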
MrgX1 PAM: allosterically activates human MrgX1 receptor signaling. Q96LB2. MrgX1-HEK293, Fluo-4 calcium flux, FDSS; hits give high values. B-score at 10 µM. 310,000 compounds, 0.63% hits. AID 588675;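 active means plate-corrected calcium response at least 3 library SD above typical, normal starting fluorescence, not activating the receptor alone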;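 further: compound read alongside a low EC10 to EC30 dose of BAM8-22 agonist; peak minus trough fluorescence over baseline measured at the second addition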
Target sequence (Q96LB2 whole entry, looked up): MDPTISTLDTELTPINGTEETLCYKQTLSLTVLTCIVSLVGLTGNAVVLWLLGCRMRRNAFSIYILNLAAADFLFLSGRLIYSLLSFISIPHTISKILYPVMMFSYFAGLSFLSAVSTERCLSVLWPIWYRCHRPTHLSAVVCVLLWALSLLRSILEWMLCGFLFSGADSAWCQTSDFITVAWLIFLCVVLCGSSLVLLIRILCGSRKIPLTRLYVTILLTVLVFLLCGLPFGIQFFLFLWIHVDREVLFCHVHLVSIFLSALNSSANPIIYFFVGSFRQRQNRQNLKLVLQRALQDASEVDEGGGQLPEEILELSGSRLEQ
MrgX1 antag: antagonists of human MrgX1 receptor. MRGX1-HEK293 calcium flux, Fluo-4, BAM8-22 antagonism; hits give low values. B-score at 10 µM. Q96LB2. 310,000 compounds, 1.3% hits;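 active means calcium-response B-score plate-corrected more than 3 library SD below zero, starting fluorescence within 5 deviations, no agonist response on first addition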;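 further: peak minus trough fluorescence over baseline after final BAM8-22 challenge near maximal dose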
RGS4 block: human RGS4 inhibition; AID 463165; HEK293 M3R/RGS4 inducible, Fluo-4 calcium flux; hits give high values; triggered by carbachol at its EC20; B-score at 10 µM; 310,000 compounds, 0.45% hits; P49798;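 active means B-score, a plate-corrected calcium signal, over three deviations above library mean, with baseline fluorescence within five deviations of library mean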;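 further: RGS4 expression induced by doxycycline in cells with stable M3 receptor; B-score is computed from the integrated fluorescence ratio over baseline after carbachol; higher B-score means a larger calcium signal and so more RGS4 inhibition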
Target sequence (P49798 whole entry, looked up): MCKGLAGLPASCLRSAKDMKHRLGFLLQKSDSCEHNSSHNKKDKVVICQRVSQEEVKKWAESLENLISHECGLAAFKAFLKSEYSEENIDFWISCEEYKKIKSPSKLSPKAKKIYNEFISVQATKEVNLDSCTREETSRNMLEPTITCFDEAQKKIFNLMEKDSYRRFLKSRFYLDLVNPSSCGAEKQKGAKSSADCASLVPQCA
MrgX1 agonist: agonists of human MrgX1 receptor. AID 588627. MrgX1-HEK293 cells, Fluo-4 calcium fluorescence, agonist mode; hits give high values. 310,000 compounds, 0.44% hits. Q96LB2. B-score at 10 µM;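 active means calcium response B-score plate-corrected fluorescence ratio at least 3 library SD, with starting fluorescence B-score inside 5 SD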
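Test system: HEK293 cells stably expressing human MrgX1 receptor; Input: fifteen thousand cells per well; Dosing: compound delivered in addition one of three; Schedule: overnight seeding, then 1 h dark dye loading; Technique: Fluo-4 NW calcium fluorescence; Measure: B-scored fluorescence response ratio; Controls: positive and negative controls per plate.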
MrgX1 antag conf: human MrgX1 receptor antagonism, re-confirmation screen; shares compounds with MrgX1 antag; MrgX1-HEK293, BAM8-22 calcium flux, Fluo-4; hits give low values; remaining BAM8-22 calcium response % of control (hits give low values), % at 10 µM; 2,300 compounds, 19% hits;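 active means remaining agonist calcium response no higher than 100% minus 3 SD of agonist-only control wells, with starting fluorescence near control levels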;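 further: agonist BAM8-22 given at a near maximal EC90 to ECmax level; peak minus minimum fluorescence divided by baseline after agonist addition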
HEK293 Ca flux: activity in parental HEK293 cells lacking MrgX1; 4,000 compounds, 2% hits; fluorescence ratio F(max-min)/F0 at 10 µM; Fluo-4 calcium fluorescence, FDSS; shares compounds with MrgX1 antag;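 active means duplicate-averaged calcium fluorescence ratio at least three times the standard deviation of buffer wells, a nonspecific response in parental cells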
HEK293 Ca counter: counter-screen for MrgX1 allosteric activators: effect in parental HEK293 cells; fluorescence ratio F(max-min)/F0 at 10 µM; 4,000 compounds, 0.4% hits; parental HEK293 calcium flux, Fluo-4 fluorescence ratio; hits give high values; shares compounds with MrgX1 antag;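 active means calcium fluorescence ratio, averaged over duplicates, at least 3 SD of the buffer-well ratio, meaning a nonspecific response in receptor-free cells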;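 further: untransfected parental HEK293 lacking MrgX1 used as counterscreen for MrgX1 allosteric activators; fluorescence change taken during the second addition on a kinetic imager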
HEK293 Ca cntr2: activity in parental HEK293 cells lacking MrgX1 receptor. 4,000 compounds, 8.7% hits. AID 624115. shares compounds with MrgX1 antag. Fluo-4 calcium fluorescence (FDSS); hits give high values. fluorescence ratio F(max-min)/F0 at 10 µM;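 active means calcium fluorescence ratio at least three times the spread of buffer wells, meaning a non-specific response in parental cells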
Active calls of the source: *; i = inactive; / = no result given.

SMILES	RGS4 act	MrgX1 PAM	MrgX1 antag	RGS4 block	MrgX1 agonist	MrgX1 antag conf	HEK293 Ca flux	HEK293 Ca counter	HEK293 Ca cntr2
Cc1nn(C)c(C)c1NS(=O)(=O)c1cccc(Br)c1	i	i	-4.7*	i	i	i	i	i	i
COc1ccccc1C(=O)NC(=S)NNC(=O)c1sc2ccccc2c1Cl	-9.1*	i	-12*	i	i	i	i	i	i
Cc1ccc(C)c(OCCC(=O)OCC(=O)NC2CCS(=O)(=O)C2)c1 (centres undefined)	i	i	-5.5*	i	i	i	i	i	i
COc1ccc(NC(=O)CN(C)C(=O)c2cccc3ccccc23)cc1	i	i	i	i	i	/	/	/	/
O=C(Cn1ccc2cc(S(=O)(=O)N3CCCC3)ccc21)NCc1ccco1	i	i	-4.6*	i	i	i	i	i	i
Cc1ccc(C)c(NC(=O)CS(=O)(=O)c2cn(C)c3ccccc23)c1	i	i	-13*	i	i	i	i	i	i
COc1ccc(/C=C(\NC(=O)c2ccc(C)cc2)C(=O)Nc2ccc(C(=O)O)cc2)cc1	i	i	i	i	i	/	/	/	/
CCOc1ccc(-c2[nH]ncc2-c2csc(C)n2)c(O)c1	i	i	i	i	i	/	/	/	/
O=C(NCCSCc1ccco1)Nc1cc(Cl)cc(Cl)c1	i	i	-5.4*	i	i	68%*	i	i	i
CCN1CCN(S(=O)(=O)c2cccc3nsnc23)CC1	i	i	i	i	i	/	/	/	/
CCOC(=O)C1CCN(C(=O)CCNS(=O)(=O)c2cc(Br)cnc2N)CC1	i	i	i	i	i	/	/	/	/
CCOC(=O)C(C)NC(=O)CCc1nnc2ccc(N3CCCCC3)nn12 (centres undefined)	i	i	i	i	i	/	/	/	/
CCOC(=O)[C@@H]1[C@H]2COc3cc(OC)ccc3[C@@H]2N2C(=O)N(c3ccc(Br)cc3)C(=O)[C@]12C	i	i	i	i	i	/	/	/	/
COc1cc(/C=C2\C=CC(=O)O2)cc(OC)c1	i	i	i	i	i	/	/	/	/
O=C(CCCOc1ccc(Cl)cc1Cl)N1CCN(c2ccccn2)CC1	i	i	-5.2*	i	i	i	i	i	i
Cc1ccc2cc(CN(Cc3cccs3)Cc3nnnn3CC3CCCO3)c(=O)[nH]c2c1 (centres undefined)	i	i	-4.8*	i	i	i	i	i	i
Cn1nc(C(=O)Nc2cccc(Cl)c2)cc1C(=O)Nc1cccc(Cl)c1	i	i	-4.8*	i	i	i	i	i	i
O=[N+]([O-])c1c(Nc2ccc(O)cc2)cc(Cl)c2nonc12	i	i	-15*	i	i	16%*	i	i	i
Cc1nn(-c2ccccc2)c(C)c1NC(=O)COC(=O)Cc1cccc(C(F)(F)F)c1	i	i	i	i	i	/	/	/	/
CCN(CC)S(=O)(=O)c1ccc(NC2c3ncccc3C(=O)N2Cc2ccccc2)cc1 (centres undefined)	i	i	-9.3*	i	i	i	i	i	i
Cc1cc(C)n2c(SCC(=O)Nc3ccc(F)cc3F)nnc2n1	i	i	i	i	i	/	/	/	/
Clc1ccc(C(c2ccccc2)N2CCNCC2)cc1 (centres undefined)	i	i	-6.3*	i	i	i	i	i	i
CCCC1(C)NC(=O)c2ccccc2O1 (centres undefined)	i	i	-4.9*	i	i	i	i	i	i
CCN(Cc1ccncc1)C(=O)c1ccc2c(c1)S(=O)(=O)c1ccccc1C2=O	i	i	i	i	i	/	/	/	/
Cc1cccc(NS(=O)(=O)c2ccc(C(=O)NCC(c3ccccc3)N(C)C)cc2)c1C (centres undefined)	i	i	-5.2*	i	i	85%*	i	i	i
SMILES	RGS4 act	MrgX1 PAM	MrgX1 antag	RGS4 block	MrgX1 agonist	MrgX1 antag conf	HEK293 Ca flux	HEK293 Ca counter	HEK293 Ca cntr2
Cc1ccc(NC(=O)CN(C)S(=O)(=O)c2cnc[nH]2)c(C)c1	i	i	i	i	i	/	/	/	/
O=C(Nc1ccnn1C1CCN(C(=O)Cc2ccccc2F)CC1)C1CC1	i	i	i	i	i	/	/	/	/
COc1ccc(C(O)(C2CCCCC2)C(CN2CCOCC2)c2ccccc2)cc1 (centres undefined)	i	i	i	i	i	/	/	/	/
Cc1ccc2[nH]c(-c3cccc(F)c3)cc(=O)c2c1	i	i	-4.6*	i	i	i	i	i	i
O=C(Nc1ccccc1Cl)c1ccc(-n2cccn2)c([N+](=O)[O-])c1	i	i	i	i	i	/	/	/	/
COc1ccc(/C=C2\COc3ccccc3C2=O)cc1OC	i	i	i	i	i	/	/	/	/
NC(=O)CC(NC(=O)Cc1ccc(Br)cc1)c1ccc(N2CCN(c3ccccc3)CC2)c([N+](=O)[O-])c1 (centres undefined)	i	i	i	i	i	/	/	/	/
COc1ccc2c(c1OC)C(=O)OC2Nc1ccccc1S(=O)(=O)C(F)F (centres undefined)	i	i	-4.7*	i	i	i	i	i	i
COc1ccc(OCC(=O)Nc2ccc(OC)c(S(=O)(=O)N3CCCCC3)c2)cc1	i	i	i	i	i	/	/	/	/
CCN(CC)C(=O)CSc1nc(OC)cc(=O)[nH]1	i	i	-9.5*	i	i	i	i	i	53*
COc1ccc(C2C(C#N)=C(N)OC(C(C)(C)C)=C2C#N)cc1OC (centres undefined)	i	i	i	i	i	/	/	/	/
Cc1cccc(NC(=O)CCNC(=O)c2ccc(Br)cc2)c1	i	i	i	i	i	/	/	/	/
O=C(COC(=O)c1cccnc1Nc1ccccc1F)NCCN1C(=O)CSC1=O	i	i	-12*	i	i	i	i	i	i
COc1ccc(-c2cnc(SCC(=O)Nc3ccc4c(c3)OCO4)n2Cc2ccco2)cc1	i	/	/	i	/	/	/	/	/
